PLCg1 inh – PLC-gamma1 enzyme inhibitors, primary screen, biochemical, fluorescence, purified enzyme; 1-phosphatidylinositol 4,5-bisphosphate phosphodiesterase gamma-1 (Homo sapiens), P19174; fluorogenic substrate; inhibition, % at 12.2 µM; hit rate 0.84% among 370,000; AID 720700, 2013; in the data active = inhibition above about 9.5%
PLC-beta3 inh – human PLC-beta3 inhibitors, primary screen, biochemical, fluorescence; 1-phosphatidylinositol 4,5-bisphosphate phosphodiesterase beta-3 (Homo sapiens), Q01970; Purified PLC-beta3, fluorogenic substrate; inhibition, % at 12.2 µM; hit rate 0.18% among 370,000;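 note: 0% = median of compound wells on plate and 100% = full blocker control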
UCH37 inh – inhibitors of human UCH37 deubiquitinase, primary screen, biochemical, Ub-AMC cleavage, fluorescence; Ubiquitin carboxyl-terminal hydrolase isozyme L5 (Homo sapiens), Q9Y5K5; purified proteasome/UCH37; inhibition, % (concentration not given with the values); hit rate 0.33% among 330,000; AID 588478, 2011;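 active = mean inhibition over replicate wells above about 20%, limit read from the data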;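 note: 0% = compound-free wells with enzyme and 100% = wells lacking proteasome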
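Signal – fluorescence, ex 355 nm, em 460 nm · System – Proteasome-bound UCH37 · Input – 0.15 nM proteasome as dispensed · Timing – 30 min preincubation with enzyme, 25 min cleavage at room temperature · Read-out basis – percent inhibition of cleavage signal versus uninhibited and no-proteasome wells · Medium – Tris-HCl pH 7.4 with ATP-MgCl2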
Rpn11 inh – Rpn11 (PSMD14) deubiquitinase inhibitors, primary screen, biochemical, fluorescence polarization, uHTS. 26S proteasome non-ATPase regulatory subunit 14 (Homo sapiens), O00487. human 26S proteasome, Ub4-pepOG fluorescence polarization; 20S core pre-blocked with epoxomicin. inhibition, % at 20 µM. hit rate 0.59% among 360,000. AID 588493, 2011;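 active = inhibition at 20 µM, scaled to each plate's controls, above about 33%, limit read from the data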
Target sequence (O00487 whole entry, looked up): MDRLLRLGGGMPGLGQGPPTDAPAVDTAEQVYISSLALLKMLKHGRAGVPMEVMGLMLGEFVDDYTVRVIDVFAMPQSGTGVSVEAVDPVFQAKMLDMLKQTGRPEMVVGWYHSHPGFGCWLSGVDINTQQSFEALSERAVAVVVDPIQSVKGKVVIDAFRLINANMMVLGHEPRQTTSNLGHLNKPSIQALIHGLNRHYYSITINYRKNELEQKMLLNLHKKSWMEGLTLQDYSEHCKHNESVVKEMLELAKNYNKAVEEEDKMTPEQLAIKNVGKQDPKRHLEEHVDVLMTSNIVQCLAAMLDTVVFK
PLCg1 ctr – PLC-gamma1 enzyme inhibitors, counter-screen for PLC-beta3 inhibitor project, biochemical, fluorescence | purified PLC-gamma1, fluorogenic substrate | hit rate 3.1% among 3,300 | shares compounds with PLCg1 inh | AID 743258, 2014 | inhibition, % at 12.3 µM; in the data active = inhibition above about 9.5%
PLCb3 confirm – PLC-beta3 inhibitor confirmation, biochemical, fluorescence, purified enzyme; inhibition, % at 12.3 µM; fluorogenic substrate fluorescence; hit rate 1% among 3,300; shares compounds with PLCg1 inh
* hit, by the source's call; . = no result given. Rows were chosen to be rich in hits. Some 1.7% of all compounds tested hit in one or more screens of this group. Cut-off read from the data, not from the text of the source, unless noted: active = inhibition above about 11%; inactive = the rest.

SMILES	PLCg1 inh	PLC-beta3 inh	UCH37 inh	Rpn11 inh	PLCg1 ctr	PLCb3 confirm
COc1cc(C=NNC(=O)Cc2ccccc2)cc(OC)c1OC	.	.	1	.	.	.
O=c1c2ccccc2nc(NN=Cc2c(O)ccc3ccccc23)n1O	.	.	-4	.	.	.
CCCCCCn1c(=O)c(C(=O)NN=Cc2cccc(F)c2)c(O)c2ccccc21	.	.	1	.	.	.
O=C(O/N=C1\CCCc2ccccc21)c1cccc(Cl)c1	9.6*	11*	.	-9	-4	-2
CCOc1cc(C)c(Cl)cc1S(=O)(=O)NC1CC(C)(C)NC(C)(C)C1	10*	6	1	1	-8	-4
Cn1cc([N+](=O)[O-])c(C(=O)NN=Cc2cc3c(cc2Br)OCO3)n1	.	.	11	.	.	.
CN1/C(=C/C(=O)C2CCC2)Sc2ccccc21	11*	10	16	3	0	2
COc1ccc(C2=NN(C(=O)CSC3=NN4CCCC(=O)N=C4S3)C(c3cccc(OC)c3OC)C2)cc1 (stereo not drawn)	9.7*	7	2	7	-4	-6
CC(=NNS(=O)(=O)c1ccc(Cl)cc1)c1cccc(NC(=O)c2ccc(Cl)cc2Cl)c1	.	.	1	.	.	.
COc1ccc(NC(=O)CC2C(=O)N(C)C(=S)N2Cc2ccncc2)cc1 (stereo not drawn)	10*	0	1	-6	-6	-6
CCN(CC)c1ccc(C=NN2CCN(Cc3ccccc3)CC2)c(O)c1	.	.	7	.	.	.
O=S(=O)(c1cnccc1N1CCN(N=Cc2ccc(Br)cc2)CC1)N1CCCCC1	.	.	2	.	.	.
C[N+]1(C)CCC(OC(=O)C(O)(c2ccccc2)C2CCCC2)C1 (stereo not drawn)	10*	5	2	-2	-3	2
Cc1cccc(C)c1N(CC(=O)NC1CCCCC1)C(=O)c1csnn1	16*	-1	0	-2	-5	1
COc1ccccc1-c1cnnc(N/N=C/c2ccc(-c3cccc(Br)c3)o2)n1	12*	1	.	1	8	5
CC(CC(=O)Nc1ccc(Cl)c(C(F)(F)F)c1)=NNC(=O)c1cccc(O)c1	.	.	0	.	.	.
Cc1nnc(N/N=C/c2ccccc2F)n1N	12*	1	.	3	-4	-1
COc1ccc(OC)c(C=NNc2nc(C)cc(=O)[nH]2)c1	.	.	-378	.	.	.
O=C(C[C@H]1C/C=C\CC[C@@H](Cc2ccc(F)cc2)C(=O)OC[C@H]2CCCN2C1=O)N[C@H](CO)Cc1ccccc1	3	3	.	2	.	.
CC(c1nnc(SCC(=O)N2CCc3ccccc32)n1-c1ccc(Cl)cc1)N(C)C (stereo not drawn)	4	1	2	3	.	.
O=C(Nc1cccc([N+](=O)[O-])c1)Nc1cccc([N+](=O)[O-])c1	0	-2	6	-18	.	.
NC(=O)NCc1ccc(Cl)cc1	12*	2	5	-2	-4	-7
COC(=O)[C@]12C[C@H](CC(=O)NCc3ccc(C)o3)C(=O)N(Cc3ccccc3)C1=C[C@H](C1CCCC1)O[C@@H]2C	7	12*	.	.	-8	-4
CN(Cc1ccccc1)C(=O)Cn1nnc(-c2ccccc2)c1COc1ccc2ccccc2c1	11*	2	.	0	-2	-4
CC1CCN(C(=O)Cn2c(=O)n(CCCC(=O)NCc3ccco3)c(=O)c3sccc32)CC1	13*	-2	2	2	-7	-2
SMILES	PLCg1 inh	PLC-beta3 inh	UCH37 inh	Rpn11 inh	PLCg1 ctr	PLCb3 confirm
Cc1c(C(=O)O)sc2ncn(C)c(=O)c12	14*	7	0	0	-7	-6
Cc1nn(-c2ccccc2)c2c1C(=NO)CC(C)(C)C2	.	.	1	.	.	.
COC(=O)C1=C(C(=O)OC)[C@@H]2N(C)c3ccc(OC)cc3[C@@]23C[C@@H](C(=O)OC)N(C(=O)CC(C)C)C3=N1	9.6*	7	0	-3	-4	1
CCOC(=O)c1c(N=CC2=C(O)CCCC2=O)sc2c1CCCC2	.	.	-2	.	.	.
CC(=O)NCC(=O)OCN1C(=O)c2ccccc2C1=O	10*	6	1	-1	-5	0
C=CC[C@@H](CC(=O)N[C@H](CO)Cc1ccccc1)C(=O)N[C@@H](COC(=O)[C@H](CC=C)CC(=O)OC(C)(C)C)Cc1ccccc1	9.5*	4	1	4	-7	1
